According to ChEMBL document CHEMBL1156566, “Investigations on the 4-quinolone-3-carboxylic acid motif. 1. Synthesis and structure-activity relationship of a class of human immunodeficiency virus type 1 integrase inhibitors” (J Med Chem, 2008):

Columns and labels:
[1] = target: T1, Human immunodeficiency virus type 1 integrase (Human immunodeficiency virus 1, UniProt Q7ZJM1); test: Inhibition of HIV1 integrase by overall integration assay
[2] = target: T1, Human immunodeficiency virus type 1 integrase; test: Inhibition of HIV1 integrase DNA strand transfer activity
[3] = tested on: Human immunodeficiency virus 1; test: Antiviral activity against HIV1 3B in MT4 cells assessed as inhibition of virus-induced cytopathic effect by MTT assay; type: functional, organism-based; conditions: Human immunodeficiency virus 1, 3B
Outline: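 Human lymphocyte MT-4 cultures were infected with HIV-1, and protection from virus-induced cytopathic effect was read by MTT.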

[4] = Cytotoxicity against human MT4 cells by MTT assay; type: cell-based
Outline: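 Human lymphocyte MT-4 cultures were read by MTT in the MT-4/MTT format.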

[5] = target: T1, Human immunodeficiency virus type 1 integrase; test: Inhibition of HIV1 integrase 3'-processing activity

T1 sequence (Q7ZJM1 whole entry): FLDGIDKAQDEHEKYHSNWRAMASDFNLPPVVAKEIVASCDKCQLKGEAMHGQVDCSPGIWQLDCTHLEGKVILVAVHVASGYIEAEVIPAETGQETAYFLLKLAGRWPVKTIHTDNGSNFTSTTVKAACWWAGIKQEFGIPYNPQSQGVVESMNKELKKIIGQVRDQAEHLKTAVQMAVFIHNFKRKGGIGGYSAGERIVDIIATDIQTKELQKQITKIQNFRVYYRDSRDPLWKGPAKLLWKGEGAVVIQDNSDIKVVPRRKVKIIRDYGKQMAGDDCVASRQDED

Row | Compound | IC50 [1] | IC50 [2] | EC50 [3] | CC50 [4] | IC50 [5]
1 | O=C(O)c1cn(CCCO)c2ccc(Cc3ccc(Cl)cc3Cl)cc2c1=O | 0.9 µM | 1.3 µM | > 3.6 µM | 3.6 µM | –
2 | CCn1cc(C(=O)O)c(=O)c2c1C(=O)C=C(Nc1ccc(F)c(Cl)c1)C2=O | 1 µM | 2.1 µM | > 2.2 µM | 2.2 µM | –
3 | O=C(O)c1cn(CCO)c2ccc(Sc3ccccc3)cc2c1=O | 4.8 µM | 18.5 µM | > 22.7 µM | 22.7 µM | –
4 | O=C(c1ccc2c(c1)c(=O)c(C(=O)O)cn2CCCO)c1ccc(Cl)cc1Cl | 73.9 µM | > 100 µM | > 17.5 µM | 17.5 µM | > 100 µM
5 | O=C(O)c1cn(CCO)c2ccc(-c3ccccc3)cc2c1=O | > 100 µM | > 100 µM | > 44.9 µM | 44.9 µM | –
6 | O=C(O)c1cn(CCO)c2ccc(-c3ccncc3)cc2c1=O | 77.6 µM | > 100 µM | > 138 µM | 138 µM | > 100 µM
7 | O=C(O)c1cn(CCO)c2ccc(/C=C/c3ccccc3)cc2c1=O | 71.9 µM | > 100 µM | > 22.6 µM | 22.6 µM | –
8 | O=C(c1ccc2c(c1)c(=O)c(C(=O)O)cn2CCO)c1ccc(Cl)cc1Cl | 18.7 µM | > 100 µM | > 21.1 µM | 21.1 µM | > 100 µM
9 | CCn1cc(C(=O)O)c(=O)c2c1C(=O)C=C(Nc1cccc(Cl)c1F)C2=O | 9.7 µM | > 100 µM | > 2.4 µM | 2.4 µM | > 100 µM
10 | COCCn1cc(C(=O)O)c(=O)c2cc(Cc3ccc(Cl)cc3Cl)ccc21 | 5.6 µM | 16.5 µM | > 4.2 µM | 4.2 µM | –
11 | CN(C)CCn1cc(C(=O)O)c(=O)c2cc(Cc3ccc(Cl)cc3Cl)ccc21 | 10.8 µM | 24.1 µM | > 5.2 µM | 5.2 µM | –
12 | O=C(Nc1ccccc1)c1ccc2c(c1)c(=O)c(C(=O)O)cn2CCO | > 100 µM | > 100 µM | > 224 µM | 224 µM | –
13 | CCn1cc(C(=O)O)c(=O)c2cc(Nc3cccc(Cl)c3F)ccc21 | 38 µM | > 100 µM | > 9.8 µM | 9.8 µM | > 100 µM
14 | O=C(O)c1cn(CCO)c2ccc(Nc3cccc(Cl)c3F)cc2c1=O | > 100 µM | > 100 µM | > 27.4 µM | 27.4 µM | –
15 | CCn1cc(C(=O)O)c(=O)c2c1C(=O)C=C(Sc1ccccc1)C2=O | 4.6 µM | 1.6 µM | > 30 µM | 30 µM | –
16 | COc1cc2c(cc1Cc1cccc(Cl)c1F)c(=O)c(C(=O)O)cn2[C@H](CO)C(C)C | – | – | 0.00037 µM | 1.15 µM | –
17 | O=C(O)c1cn(CCO)c2ccc(Cc3ccc(Cl)cc3Cl)cc2c1=O | 0.07 µM | 0.2 µM | > 5.3 µM | 5.3 µM | –
18 | CCn1cc(C(=O)O)c(=O)c2c1C(=O)C=CC2=O | 43.7 µM | 58.7 µM | > 42.8 µM | 42.8 µM | –
19 | O=C(Nc1ccc2c(c1)c(=O)c(C(=O)O)cn2CCO)c1ccccc1 | > 100 µM | > 100 µM | > 220 µM | 220 µM | –
20 | O=C(O)c1cn(CCCCO)c2ccc(Cc3ccc(Cl)cc3Cl)cc2c1=O | 0.05 µM | 0.6 µM | > 4.2 µM | 4.2 µM | 16.6 µM
21 | O=C(c1ccc2c(c1)c(=O)c(C(=O)O)cn2CCCCO)c1ccc(Cl)cc1Cl | 54.9 µM | > 100 µM | > 17 µM | 17 µM | > 100 µM
22 | O=C(O)c1cn(CCO)c2ccc(Oc3ccc(F)c(Cl)c3)cc2c1=O | 86.9 µM | > 100 µM | > 9.9 µM | 9.9 µM | > 100 µM
23 | O=C(O)c1cn(CCO)c2ccc(Cc3cccc(Cl)c3F)cc2c1=O | – | – | – | > 15 µM | –
